A word on the IC50: it is the midpoint of a concentration-inhibition curve. By inhibition is commonly meant the relative decrease from the control value, in per cent.

Data on 1 molecule can be found in ChEMBL document CHEMBL2406952, “Identification of vitamin d3-based hedgehog pathway inhibitors that incorporate an aromatic a-ring isostere” (ACS Med Chem Lett, 2013).

Each structure is given as a SMILES string. Calls of active or inactive are those of the source. The rule behind the calls is not given here.

What all share (format): cell-based
The target of test [1] is T1, Vitamin D3 receptor (Mus musculus) (UniProt P48281).
T1 sequence (whole entry): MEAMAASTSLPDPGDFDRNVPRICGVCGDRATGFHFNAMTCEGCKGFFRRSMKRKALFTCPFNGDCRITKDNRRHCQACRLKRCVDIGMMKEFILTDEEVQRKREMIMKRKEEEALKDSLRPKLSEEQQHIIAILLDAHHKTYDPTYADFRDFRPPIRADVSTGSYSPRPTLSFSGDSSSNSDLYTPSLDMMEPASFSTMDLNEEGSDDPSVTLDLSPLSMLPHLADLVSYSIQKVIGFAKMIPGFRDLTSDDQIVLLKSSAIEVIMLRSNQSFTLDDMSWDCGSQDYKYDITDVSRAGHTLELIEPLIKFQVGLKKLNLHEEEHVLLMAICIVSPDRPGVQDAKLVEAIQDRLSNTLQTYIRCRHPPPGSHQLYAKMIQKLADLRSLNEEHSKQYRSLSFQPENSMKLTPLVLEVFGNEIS
The test can be described thus: Activation of VDR in mouse M210B4 cells assessed as upregulation of Cyp24A1 mRNA expression at 5 uM after 24 hrs by RT-PCR analysis relative to DMSO-treated control. The method, boiled down: (§1)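 Cyp24A1 mRNA normalized to ActinB and expressed relative to DMSO vehicle (set to 1.0). Cells treated for 24 h at 5 μM (some agents at 1 μM).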

The nature of test [2]: Inhibition of Hedgehog signaling in mouse C3H10T1/2 cells assessed as downregulation of Ptch mRNA expression after 24 hrs by RT-PCR analysis. As to conditions: C3H 10T1/2, 24 h. The procedure, abridged:
(§2)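 Oxysterol-stimulated cells (20(S)- plus 22(S)-hydroxycholesterol, 5 μM each) were treated with compound across a dose range for 24 h. Gli1 and Ptch mRNA were normalized to ActinB, and IC50 values were derived. VD3 was dosed up to 10 μM.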

A short description of test [3]: Inhibition of Hedgehog signaling in mouse ASZ001 cells assessed as downregulation of Gli1 mRNA expression after 48 hrs by RT-PCR analysis. As to conditions: ASZ001, 48 h. The method, boiled down: (§3)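 Gli1 mRNA dose-response after 48 h compound incubation, used to derive IC50 (μM). Each value comes from at least two separate experiments, each performed in triplicate.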

Test [4] can be described thus: Inhibition of Hedgehog signaling in mouse M210B4 cells assessed as downregulation of Gli1 mRNA expression at 10 uM after 24 hrs by RT-PCR analysis relative to 20(S)-hydroxycholesterol and 22(S)-hydroxycholesterol. The method, boiled down:
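M2-10B4 murine bone marrow stromal cells, Hh-responsive, treated for 24 h. Gli1 mRNA normalized to ActinB. Positive control 20(S)-hydroxycholesterol:22(S)-hydroxycholesterol (5 μM each) set as 100% pathway signaling. Values given as % of this level.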

Test [5] addresses T1, Vitamin D3 receptor (Mus musculus). The test is described as follows: Activation of VDR in mouse C3H10T1/2 cells assessed as upregulation of Cyp24A1 mRNA expression at 5 uM after 24 hrs by RT-PCR analysis relative to DMSO-treated control. The following applies: C3H 10T1/2. The procedure, abridged:
as §1

Test [6] is described as follows: Inhibition of Hedgehog signaling in mouse M210B4 cells assessed as downregulation of Gli1 mRNA expression after 24 hrs by RT-PCR analysis. The following applies: M210B4, 24 h. The method, boiled down: as §2
The nature of test [7]: Inhibition of Hedgehog signaling in human DaOY cells assessed as downregulation of Gli1 mRNA expression after 48 hrs by RT-PCR analysis. The method, boiled down: as §3
Test [8] concerns the target T1, Vitamin D3 receptor (Mus musculus). The test can be described thus: Activation of VDR in mouse ASZ001 cells assessed as upregulation of Cyp24A1 mRNA expression at 5 to 10 uM after 48 hrs by RT-PCR analysis. The method, boiled down: (§4)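 Cells exposed to compound for 48 h; Cyp24A1 mRNA expression measured and expressed relative to DMSO vehicle-treated cells, set as 1.0.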

Test [9] can be described thus: Inhibition of Hedgehog signaling in mouse M210B4 cells assessed as downregulation of Ptch mRNA expression after 24 hrs by RT-PCR analysis. The following applies: M210B4, 24 h. The procedure, abridged: as §2
Test [10] has as its target T1, Vitamin D3 receptor (Mus musculus). The test can be described thus: Activation of VDR in mouse ASZ001 cells assessed as upregulation of Cyp24A1 mRNA expression at =< 2.5 uM after 48 hrs by RT-PCR analysis. The method, boiled down:
as §4

Test [11] deals with T2, Vitamin D3 receptor (Homo sapiens) (UniProt P11473).
T2 sequence (whole entry): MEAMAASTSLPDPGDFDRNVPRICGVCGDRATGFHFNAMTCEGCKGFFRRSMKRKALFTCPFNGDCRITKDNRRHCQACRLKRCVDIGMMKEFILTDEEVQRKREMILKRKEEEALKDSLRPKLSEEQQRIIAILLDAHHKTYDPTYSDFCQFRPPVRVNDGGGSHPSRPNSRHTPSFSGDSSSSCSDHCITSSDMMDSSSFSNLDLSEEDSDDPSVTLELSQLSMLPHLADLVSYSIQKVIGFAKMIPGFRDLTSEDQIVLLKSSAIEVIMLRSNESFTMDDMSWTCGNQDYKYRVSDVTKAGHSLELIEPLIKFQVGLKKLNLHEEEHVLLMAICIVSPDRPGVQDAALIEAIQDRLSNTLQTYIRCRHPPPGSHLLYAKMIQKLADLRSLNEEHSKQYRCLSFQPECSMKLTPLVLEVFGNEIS
The test can be described thus: Activation of VDR in human DaOY cells assessed as upregulation of Cyp24A1 mRNA expression at 5 uM after 48 hrs by RT-PCR analysis relative to DMSO-treated control. The method, boiled down:
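Cyp24A1 mRNA measured after 48 h exposure to analogue and normalized to ActinB, expressed relative to DMSO vehicle-treated cells (set as 1.0). Single concentrations tested were 2.5, 5 or 10 μM.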

Test [12] in a line: Inhibition of Hedgehog signaling in mouse C3H10T1/2 cells assessed as downregulation of Gli1 mRNA expression at 5 uM after 24 hrs by RT-PCR analysis relative to 20(S)-hydroxycholesterol and 22(S)-hydroxycholesterol. As to conditions: C3H 10T1/2. The procedure, abridged: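 Endogenous Gli1 mRNA measured after 24 h at 5 μM and normalized to ActinB with DMSO vehicle set to 1.0. Cells stimulated with 20(S)-hydroxycholesterol plus 22(S)-hydroxycholesterol (5 μM each) define 100% pathway activity, and the analogue effect is given as % of this level.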

A short description of test [13]: Inhibition of Hedgehog signaling in mouse C3H10T1/2 cells assessed as downregulation of Gli1 mRNA expression after 24 hrs by RT-PCR analysis. The following applies: C3H 10T1/2, 24 h. The method, boiled down:
as §2

Regarding `C=C1CC[C@H](O)C/C1=C/C=C1\CCC[C@]2(C)[C@@H]([C@H](C)CCCC(C)C)CC[C@@H]12` [CHOLECALCIFEROL], the results for the fold change (FC) in [1], in test [5] and in test [11] were 274, 8340 and 149, respectively. For the same molecule, the IC50 was 2.9 µM in [2]; 2.1 µM in test [3]; more than 10 µM in test [6]; more than 10 µM in test [7]; more than 10 µM in test [9]; 4.1 µM in [13]. Further, the inhibition in [4] stood at 53%. Besides, the outcome in test [8] and in [10] was Active. Besides, the Gli1 mRNA level (% of OHC control) in test [12] was determined as 35.7%.
